Series [1] addresses T1, Prostaglandin G/H synthase 1 (Homo sapiens, UniProt P23219). In words: Inhibition of COX1 in human whole blood assessed as effect on A23187-induced thromboxane B2 production. The format is tissue-based.
The species named for the next series is Homo sapiens. In words: Selectivity for human COX2 over human COX1.
Series [2] deals with T1, Prostaglandin G/H synthase 1. In words: Inhibition of COX1 in human whole blood assessed as effect on A23187-induced thromboxane B2 production at 100 uM relative to control; values are per cent of control.
Series [3] has the same target. In words: Inhibition of COX1 in human whole blood assessed as effect on A23187-induced thromboxane B2 production at 0.3 uM relative to control; values are per cent of control.
Series [4] has as its system Rattus norvegicus. Briefly: Antiinflammatory activity against intrapouch dosed Sprague-Dawley rat carrageenan air-pouch model assessed as reduction of prostaglandin E2 at 45 umol/kg. Type of series: functional. Further details: scale not given: the % may be the effect or the level left. In short, it runs like this:
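Air pouch made with 20 mL sterile air sc on day -6 and 10 mL more on day -3; rats fasted 18 h. Compound in 0.5% methocel injected into the pouch 1 h before carrageenan (1 mL of 1.0% in saline). After 4 h, exudate recovered with PBS/heparin and assayed for PGE2 by enzyme immunoassay.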

Series [5] deals with Rattus norvegicus. In words: Toxicity in Sprague-Dawley rat assessed as reduction of gastric lesion score at 45 umol/kg, po. Type of series: organism-based, Stomach. Set-up: scale not given: the % may be the effect or the level left. The following applies: in vivo. In short, it runs like this: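 Rats fasted 18 h; compound homogenized in 0.5% methocel and gavaged at 1 mL/kg. Killed 3 h after dosing. Stomach opened along the greater curvature and photographed. Hemorrhagic lesion lengths scored blind and summed as the total lesion score. Means ± SEM, 4–12 animals; ANOVA with Dunnett's test.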

Series [6] relates to Rattus norvegicus. Briefly: Gastric sparing effect in Sprague-Dawley rat assessed as reduction of aspirin-induced gastric damage at 45 umol/kg, po. Type of series: ADME, organism-based, Stomach. The conditions noted are these: in vivo. Further details: scale not given: the % may be the effect or the level left. Put shortly: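 Aspirin (25 mg/kg, in 1.0% methocel) gavaged at 1.0 mL/kg; test compound in 0.5% methocel gavaged 2 min later. Rats killed after 3 h and stomachs scored as summed hemorrhagic lesion lengths. Six groups, 3–11 rats each; ANOVA with Newman-Keuls test.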

In series [7] the test system is Rattus norvegicus. In words: Antiinflammatory activity against Sprague-Dawley rat carrageenan air-pouch model assessed as reduction of prostaglandin E2 at 45 umol/kg, po. The format is functional. Set-up: scale not given: the % may be the effect or the level left. In short, it runs like this:
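Air pouches raised by sc injection of 20 mL sterile air (day -6) plus 10 mL on day -3; rats fasted 18 h. Compound suspended in 0.5% methocel given orally 1 h before intrapouch carrageenan (1 mL of 1.0% in saline). Exudate collected 4 h later after PBS/heparin lavage; PGE2 by enzyme immunoassay. Means ± SEM, n = 6–22; ANOVA with Dunnett's test vs vehicle.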

Series [8] concerns Rattus norvegicus. In words: Increase in nitrite plus nitrate levels in Sprague-Dawley rat at 45 umol/kg, po. Type of series: functional, organism-based. Put shortly: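 Plasma taken by cardiac puncture 4 h after oral dosing (0.5% methylcellulose vehicle), at the end of the air-pouch experiment. Total NOx (nitrite plus nitrate) measured with a fluorometric kit. Means ± SEM, n = 3; ANOVA with Dunnett's test vs vehicle.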

Series [9] addresses T2, Prostaglandin G/H synthase 2 (Homo sapiens) (UniProt P35354).
T2 sequence (whole entry): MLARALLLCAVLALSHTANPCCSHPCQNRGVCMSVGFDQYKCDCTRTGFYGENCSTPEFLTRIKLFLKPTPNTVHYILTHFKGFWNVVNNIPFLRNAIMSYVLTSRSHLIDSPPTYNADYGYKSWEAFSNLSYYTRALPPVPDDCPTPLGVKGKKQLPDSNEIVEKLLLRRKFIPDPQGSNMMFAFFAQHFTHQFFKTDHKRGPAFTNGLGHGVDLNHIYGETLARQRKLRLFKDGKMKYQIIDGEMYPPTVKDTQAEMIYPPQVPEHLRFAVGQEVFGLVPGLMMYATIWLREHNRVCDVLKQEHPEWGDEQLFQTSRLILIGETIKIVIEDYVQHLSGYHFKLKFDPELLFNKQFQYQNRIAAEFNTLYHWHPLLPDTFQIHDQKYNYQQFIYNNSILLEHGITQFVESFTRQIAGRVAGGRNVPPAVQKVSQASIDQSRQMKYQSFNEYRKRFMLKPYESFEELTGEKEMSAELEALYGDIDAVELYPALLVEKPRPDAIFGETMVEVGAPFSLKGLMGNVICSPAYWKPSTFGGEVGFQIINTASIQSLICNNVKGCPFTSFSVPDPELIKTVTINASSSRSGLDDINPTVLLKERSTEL
In words: Inhibition of COX2 in human whole blood assessed as effect on LPS-induced thromboxane B2 production at 30 uM relative to control; values are per cent of control.

Series [10] has as its target T1, Prostaglandin G/H synthase 1. Briefly: Inhibition of COX1 in human whole blood assessed as effect on A23187-induced thromboxane B2 production at 3 uM relative to control; values are per cent of control.
Series [11] shares this target. Briefly: Inhibition of COX1 in human whole blood assessed as effect on A23187-induced thromboxane B2 production at 1 uM relative to control; values are per cent of control.
Series [12] shares this target. Briefly: Inhibition of COX1 in human whole blood assessed as effect on A23187-induced thromboxane B2 production at 30 uM relative to control; values are per cent of control.
Series [13] has the same target. Briefly: Inhibition of COX1 in human whole blood assessed as effect on A23187-induced thromboxane B2 production at 10 uM relative to control; values are per cent of control.
In series [14] the target is T2, Prostaglandin G/H synthase 2 (Homo sapiens). In words: Inhibition of COX2 in human whole blood assessed as effect on LPS-induced thromboxane B2 production at 100 uM relative to control; values are per cent of control.

Calls of active or inactive are those of the source. The rule behind the calls is not given here. Where only a bound is given, the exact number is not on record here.

T1 sequence (P23219 whole entry): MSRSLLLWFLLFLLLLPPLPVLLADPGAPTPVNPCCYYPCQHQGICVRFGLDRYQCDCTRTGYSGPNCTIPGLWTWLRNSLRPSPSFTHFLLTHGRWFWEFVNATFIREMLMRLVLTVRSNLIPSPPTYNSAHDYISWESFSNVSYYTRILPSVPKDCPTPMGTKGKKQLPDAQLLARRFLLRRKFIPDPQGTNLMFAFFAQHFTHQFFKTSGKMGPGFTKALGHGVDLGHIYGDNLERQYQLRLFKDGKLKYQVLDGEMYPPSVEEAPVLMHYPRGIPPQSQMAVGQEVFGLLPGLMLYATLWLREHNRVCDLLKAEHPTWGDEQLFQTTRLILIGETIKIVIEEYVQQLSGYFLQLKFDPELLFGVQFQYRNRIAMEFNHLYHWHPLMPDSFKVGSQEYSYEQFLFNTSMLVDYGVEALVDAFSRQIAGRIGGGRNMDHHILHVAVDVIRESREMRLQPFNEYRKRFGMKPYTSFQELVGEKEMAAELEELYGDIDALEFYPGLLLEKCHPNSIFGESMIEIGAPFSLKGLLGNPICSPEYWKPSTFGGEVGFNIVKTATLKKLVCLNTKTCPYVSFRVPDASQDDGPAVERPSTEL

A word on the IC50: it is the concentration that gives 50% inhibition. As to `COc1ccc2c(c1)c(CC(=O)NOCCCO)c(C)n2C(=O)c1ccc(Cl)cc1`, the IC50 in series [1] was less than 0.3 µM. Further, in the series listed under Homo sapiens, the Ratio IC50 was less than 0.4. Further, the values for the residual activity in series [2] and in series [3] were 1% and 28%, respectively.
As for `COc1ccc2c(c1)c(CC(=O)O)c(C)n2C(=O)c1ccc(Cl)cc1` [INDOMETHACIN], the Activity in the series with Rattus norvegicus [4] came to 97%.
As for `COc1ccc2c(c1)c(CC(=O)NCCCO[N+](=O)[O-])c(C)n2C(=O)c1ccc(Cl)cc1`, the Activity in the series with Rattus norvegicus [5] turned out to be 98%; with Rattus norvegicus [6] it was 85%; in the series on Rattus norvegicus [4], 99%; in the series with Rattus norvegicus [7] it was 71%. Further, in series [1], the IC50 was determined as 6 µM. Also, the Ratio IC50 in the series filed under Homo sapiens amounted to 5. Also, in the series with Rattus norvegicus [8], the result was Active. For the same molecule, the residual activity came to 1% in series [9]; 65% in [10]; 77% in series [11]; 7% in series [12]; 31% in [13]; 0% in series [2].
Take `COc1ccc2c(c1)c(CCNS(=O)(=O)CCCO[N+](=O)[O-])c(C)n2C(=O)c1ccc(Cl)cc1`: in series [1], the IC50 stood at 11 µM. Further, the Activity is listed as 59% in the series with Rattus norvegicus [4] and 44% with Rattus norvegicus [7]. Moreover, the residual activity in series [9] was 7%; in series [10], 68%; in series [11], 100%; in [12] it was 20%; in [13], 57%; in series [2], 16%.
Take `COc1ccc2c(c1)c(CCNS(=O)(=O)CCCO)c(C)n2C(=O)c1ccc(Cl)cc1`: the IC50 in series [1] turned out to be 3.7 µM. Further, in the series listed under Homo sapiens, the Ratio IC50 worked out at 3.5. Moreover, the Activity in the series on Rattus norvegicus [4] was found to be 98%; in the series with Rattus norvegicus [7], 96%. The residual activity in series [9] amounted to 0%; in [10] it was 51%; in series [11], 73%; in series [12], 23%; in [13], 33%; in series [2] it was 6%. For the same molecule, in series [3], the residual activity amounted to 82%.
As for `COc1cc2c(CC(=O)NCCCO[N+](=O)[O-])c(C)n(C(=O)c3ccc(Cl)cc3)c2cc1Cl`, the IC50 in series [1] amounted to 15.9 µM. The residual activity in series [9] was 3%; in [14], 0%; in [10] it was 72%; in [11], 98%; in series [12], 41%; in series [13], 70%. Also, the residual activity in [2] turned out to be 13%.
Consider `COc1ccc2c(c1)c(CC(=O)NCCCO)c(C)n2C(=O)c1ccc(Cl)cc1`, for which the Activity is 98% in the series with Rattus norvegicus [5], 97% with Rattus norvegicus [4] and 85% in the series with Rattus norvegicus [7]. Moreover, the IC50 in series [1] amounted to 3.3 µM. Also, the residual activity was found to be 0% in series [9]; 46% in series [10]; 91% in series [11]; 11% in series [12]; 37% in series [13]; 6% in series [2].
